Read-outs that look alike come from different tables or passages of the source. Marks after values point to notes of the source that are not given here.

These results are taken from PMC3908450 (Biological chemistry, 2011).

The test system of assay [1] is mutant ataxin-3 protein. As to the kind of experiment: Inhibition of mutant ATX3 protein expression in patient fibroblasts GM06151. Conditions: PNA conjugates. The class given is cell-based, human. The gist of the method:
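GM06151 fibroblasts (CAG 74 mutant/24 wild-type repeats) in MEM with 10% heat-inactivated FBS and 0.5% NEAA, 37 °C, 5% CO2, plated two days before dosing. Conjugate stocks heated 65 °C for 5 min, diluted in OptiMEM and added; medium replaced at 24 h; harvest typically day 4. 7.5% SDS-PAGE resolved mutant and wild-type ATX3 bands for western blotting, with β-actin also probed. Inhibition relative to control was fitted per replicate to get separate mutant and wild-type IC50s.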

The test system of assay [2] is mutant ataxin-3 protein. The note with it: PNA conjugate; GM06151 fibroblasts; ref Hue et al., 2009a; cited from earlier work.

K8-GCTGCTG-K [REP7NK]: in assay [1], the “Selectivity (wt IC50 versus mut IC50)” value is reported as more than 1.7 fold.
Same read-out and setting: in the case of K8-GCTGCTGCTGCTG-K8 [REP13KK] it was 1.8 fold; in that of K8-GCTGCTGCTGCTGCTGCTG-K [REP19NK], 3.4 fold; in that of K-GCTGCTG-K8 [REP7], 3.6 fold.
On the same count and under the same terms, to K-GCTGCTGCT-K8 [REP9] belongs 3.0 fold; to K-GCTGCTGCTGC-K8 [REP11], 3.4 fold.
Still for that read-out and setting: to K-GCTGCTGCTGCTG-K4 [REP13K4] belongs 2.3 fold.
K-GCTGCTGCTGCTG-K6 [REP13K6]: in assay [1], the “Selectivity (wt IC50 versus mut IC50)” value came to 5.0 fold.
On to K-GCTGCTGCTGCTG-K8 [REP13], for which the “Selectivity (wt IC50 versus mut IC50)” value in assay [1] turned out to be 2.2 fold.
The same measure, in the same setting: to K-GCTGCTGCTGCTGCTG-K8 [REP16] belongs 2.4 fold.
For the substance “K-GCTGCTGCTGCTGCTGCTG-(Kpeptoid)8 [REP19P]”, the “Selectivity (wt IC50 versus mut IC50)” value in assay [1] is reported as more than 2.2 fold.
Take K-GCTGCTGCTGCTGCTGCTG-K8 [REP19]: in assay [2], the “Selectivity (wt IC50 versus mut IC50)” value is on record as 2.7 ^‡ fold.
With K-GCTGCTGCTGCTGCTGCTG-R8 [REP19R], the “Selectivity (wt IC50 versus mut IC50)” value in assay [1] was found to be 1.6 fold.
The same measure, in the same setting: in the case of “K-GCTGCTGCTGCTGCTGCTG-Spacer-K8 [REP19S]” it was 1.7 fold; in that of R8-GCTGCTGCTGCTGCTGCTG-K [REP19NR], 2.7 fold.
